Reference: article PMC6467359 (Toxicological Research, 2019)
Like-named read-outs stand apart in the source and are kept apart here. Each block holds one compound with its values, some of them ahead of it.

What was measured:
SKOV-3 cells [1] = experiment: MTT assay of cell viability and proliferation, SKOV-3; assay type: cell-based, human; details: for cytotoxicity to SKOV-3 cells relative to apigenin: ratio of IC50 values
Outline: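 SKOV-3 cells were seeded at 5 × 10^3 cells/well in McCoy's 5A with 10% FCS, cultured overnight, then exposed to a range of concentrations, or to 0.1% DMSO control, for 24, 48 and 72 hr. MTT was added for 3 hr, formazan was dissolved in DMSO, and A560 was read. Viability was expressed relative to control, and IC50 was read from the plot of % viable cells versus concentration; three independent repeats.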

CCD-986Sk cells = experiment: MTT assay of cell viability, CCD-986Sk skin fibroblasts; assay type: cell-based, human; details: for toxicity to CCD-986Sk cells: 24 hr of exposure
Outline: (§1)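 Untransformed human fibroblasts (CCD-986Sk skin, WI-38 lung) in MEM with 10% FCS were seeded at 1 × 10^4 cells/well, cultured overnight, then exposed to graded concentrations, or to 0.1% DMSO control, for 24 hr at 37°C, 5% CO2. MTT was added for 3 hr, formazan was dissolved in DMSO, and A560 was read. Survival was expressed relative to control, and IC50 was taken from the viability-versus-concentration plot; three independent repeats.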

WI-38 cells = experiment: MTT assay of cell viability, WI-38 lung fibroblasts; assay type: cell-based, human; details: for IC50: read-out: IC50 value, WI-38 cells
Outline: as §1

caspase-9 = experiment: Caspase-9 colorimetric activity assay in treated SKOV-3 cells; assay type: cell-based, human; details: SKOV-3, 24 hr
Outline: (§2)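 SKOV-3 cells (McCoy's 5A, 10% FCS, 37°C, 5% CO2) were seeded at 5 × 10^5 in 5 mL flasks overnight, then treated in 0.1% DMSO vehicle (DMSO-only control) for 12 and 24 hr. Cells were trypsinized and lysed on ice, and 100 μg protein was taken per well. Reactions used 10 mM DTT final and caspase-specific colorimetric substrate, 37°C for 1–2 hr, read at 400–405 nm. Done in triplicate.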

SKOV-3 cells [2] = experiment: Cell cycle analysis by PI staining and flow cytometry; assay type: cell-based, human
BCL2 = experiment: RT-qPCR transcript expression in SKOV-3 cells, BCL2; assay type: cell-based, human; details: SKOV-3, 24 hr, 18.502 μM, p < 0.01
Outline: (§3)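 SKOV-3 cells were seeded at 5 × 10^5 in 5 mL flasks and treated for 24 hr in 0.1% DMSO (vehicle control). Total RNA was column-extracted. One-step SYBR RT-qPCR used 20 ng RNA and 0.4 μM each primer: RT at 42°C for 5 min, 95°C for 10 s, then 40 cycles of 95°C 10 s / 60°C 30 s, with melt-curve check. Expression was normalised to GAPDH and compared with control; three independent repeats, one-way ANOVA with Tukey test.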

SKOV-3 cells [3] = experiment: Cell imaging; assay type: cell-based, human; details: for morphological change of treated SKOV-3 cells: 48 hr, 200× magnification, α-mangostin 7.309 μM, apigenin 18.502 μM, doxorubicin 0.431 μM
caspase-3 = experiment: Caspase-3 colorimetric activity assay in treated SKOV-3 cells; assay type: cell-based, human; details: α-mangostin 7.309 μM
Outline: as §2

[4] = test system: SKOV-3 ovarian cancer cells; details: 0.033–1.0 mg/mL, 24 hr of exposure ref 10; cited from earlier work
ES2 ovarian cancer cells = details: 0.033–1.0 mg/mL, 24 hr of exposure ref 10; cited from earlier work
[5] = test system: ovarian cancer cell line A2780; details: read-out: half maximal inhibitory concentration (IC50); A2780 ref 9; cited from earlier work
COX2 = experiment: RT-qPCR transcript expression in SKOV-3 cells, COX2; assay type: cell-based, human; details: SKOV-3, 24 hr, 7.309 μM, p < 0.05
Outline: as §3

NFκB = experiment: RT-qPCR transcript expression in SKOV-3 cells, NFκB; assay type: cell-based, human; details: SKOV-3, 24 hr, 7.309 μM
[6] = Homo sapiens, SK-OV-3, 24 h, read-out: IC50 value at an incubation time of 24 hr
[7] = Homo sapiens, SK-OV-3, 48 h, read-out: IC50 value at an incubation time of 48 hr
[8] = Homo sapiens, SK-OV-3, 72 h, read-out: IC50 value at an incubation time of 72 hr

Compound: O=c1cc(-c2ccc(O)cc2)oc2cc(O)cc(O)c12 [Apigenin]
- IC50 (SKOV-3 cells [1]; [6]): 26.5 ± 6.02 µM
- IC50 (SKOV-3 cells [1]; [7]): 21.2 ± 5.25 µM
- IC50 (SKOV-3 cells [1]; [8]): 18.2 ± 3.1 µM
- toxicity to CCD-986Sk cells (CCD-986Sk cells): nontoxic
- cell survival (CCD-986Sk cells; CCD-986Sk, 24 hr, 92.510 μM): 70%
- relative cell survival (CCD-986Sk cells; CCD-986Sk, 24 hr, 1.156–55.506 μM): 100%
- IC50 (WI-38 cells; Homo sapiens, WI-38, 24 h): 36.9 ± 0.971 µM
- concentration nontoxic to the cells (WI-38 cells; WI-38, 24 hr): up to 27.753 μM
- concentration that did not affect cell growth (WI-38 cells; WI-38, 24 hr): 1156 to 2313 nM
- caspase-9 level (activity) vs control (caspase-9): statistically significant (p < 0.01)
- cell cycle arrest (G2/M phase) (SKOV-3 cells [2]; SKOV-3, after 48 hr of exposure, 18.502 μM): likewise arrested the cells
- BCL2 transcript expression level relative to control (BCL2): upregulation was significant
- morphological change of treated SKOV-3 cells (SKOV-3 cells [3]): Cell shrinkage

- IC50 (SKOV-3 cells [1]; [6]): 0.534 ± 0.084 µM
- IC50 (SKOV-3 cells [1]; [7]): 0.343 ± 0.023 µM
- IC50 (SKOV-3 cells [1]; [8]): 0.117 ± 0.008 µM
Compound: COc1cccc2c1C(=O)c1c(O)c3c(c(O)c1C2=O)C[C@@](O)(C(=O)CO)C[C@@H]3O[C@H]1C[C@H](N)[C@H](O)[C@H](C)O1 [Doxorubicin, reference compound]
- toxicity to CCD-986Sk cells (CCD-986Sk cells): did not affect the growth
- IC50 (WI-38 cells; Homo sapiens, WI-38, 24 h): 0.604 ± 0.156 µM
- caspase-3 activity vs control (caspase-3; SKOV-3, 24 hr, apigenin 18.502 μM, doxorubicin 0.431 μM): not significant
- morphological change of treated SKOV-3 cells (SKOV-3 cells [3]): some cell blebbing

Compound: CC(=O)OCO/N=[N+](\[O-])NC(C)C [O^2-(acetoxymethyl)-1-(isopropylamino)diazen-1-ium-1,2-diolate]
- effect on proliferation [4]: reduced the proliferation
- effect on proliferation (ES2 ovarian cancer cells): reduced the proliferation

Compound: CC(=O)OCON=[N+]([O-])NCC(C)C [O^2-(acetoxymethyl)-1-(iso-butylamino)diazen-1-ium-1,2-diolate]
- effect on proliferation [4]: reduced the proliferation
- effect on proliferation (ES2 ovarian cancer cells): reduced the proliferation

Compound: CCCCCCCCC(OCCC(C)C)c1ccc2c(c1OC)/C(=N/O)C=C/C2=N\O (stereo not shown) [(1E,4E)-6-(1-(isopentyloxy)nonyl)-5-methoxynaphthalene-1,4-dione dioxime]
- IC50 [5]: 8.26 ± 0.22 µM

Compound: COc1c(O)cc2oc3cc(O)c(CC=C(C)C)c(O)c3c(=O)c2c1CC=C(C)C [α-Mangostin]
- cytotoxicity to SKOV-3 cells relative to apigenin (SKOV-3 cells [1]; 24 hr): 10.8 fold
- cytotoxicity to SKOV-3 cells relative to apigenin (SKOV-3 cells [1]; 72 hr): 5.9 fold
- IC50 (SKOV-3 cells [1]; read-out: IC50 value at an incubation time of 24 hr, SKOV-3 cells, MTT, 24 hr): 2.47 ± 0.338 µM
- IC50 (SKOV-3 cells [1]; read-out: IC50 value at an incubation time of 48 hr, SKOV-3 cells, MTT, 48 hr): 2.98 ± 0.054 µM
- IC50 (SKOV-3 cells [1]; read-out: IC50 value at an incubation time of 72 hr, SKOV-3 cells, MTT, 72 hr): 3.06 ± 0.349 µM
- concentration safe for CCD-986Sk skin fibroblasts (CCD-986Sk cells; 24 hr): less than 6.091 μM
- cytotoxicity in CCD-986Sk cells, fold less than in SKOV-3 cells (CCD-986Sk cells; 24 hr): about 4 fold
- IC50 (CCD-986Sk cells; read-out: IC50 value, CCD-986Sk cells, 24 hr of treatment, MTT): 9.8 ± 3.17 µM
- IC50 (WI-38 cells; 24 hr of treatment, MTT): 1.5 ± 0.464 µM
- caspase-3 activity vs control (caspase-3; SKOV-3, 12 hr): significantly (p < 0.05) increased
- cell cycle arrest (SKOV-3 cells [2]; SKOV-3, after 24 hr of exposure, 7.309 μM): induced arrest at the G2/M phase
- COX2 transcript expression level relative to control (COX2): upregulation was significant
- NFκB transcript expression level relative to control (NFκB): remained the same as in the control cells
- morphological change of treated SKOV-3 cells (SKOV-3 cells [3]): mostly damaged
- effect at the small-scale IC50 value in larger-scale cultures (SKOV-3 cells [3]; SKOV-3, 5 × 10^5 cells in 5 mL, T25 flasks): not effective at all
